Results reported in ChEMBL document CHEMBL3525946, “Species comparison of in vivo P-glycoprotein-mediated brain efflux using mdr1a-deficient rats and mice” (Drug Metab Dispos, 2012).

Experiments:
[1] = Total plasma concentration in wild type Sprague-Dawley rat expressing Abcb1a at 9 mg/kg/day administered through continuous minipump treatment for 3 days by UPLC-MS analysis; format: ADME, organism-based; details: other: continuous minipump
Summary of the method: (§1)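 Drug was infused subcutaneously by osmotic minipump for 3 days to steady state, at 1 µl/h in mice and 10 µl/h in rats, with doses derived from body weight and delivery rate. Animals were decapitated. Plasma came from EDTA trunk blood spun at 5000 g for 10 min at 4 °C. Whole brain was homogenised 1:4 in 70% acetonitrile and the supernatant kept. Samples were protein-precipitated with internal standard and analysed by UPLC. n=3-5, mean ± SEM.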

[2] = Total drug level in wild type Crl:CF1 mouse brain expressing Abcb1a mutant at 6 mg/kg/day administered through continuous minipump treatment for 3 days by UPLC-MS analysis; format: ADME, organism-based; details: other: continuous minipump, read-out: Drug uptake
Summary of the method: (§2)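 Subcutaneous osmotic minipump infusion for 3 days to steady state, implanted under isoflurane (rats 10 µl/h, mice 1 µl/h). Mdr1a-deficient (SD-Abcb1a knockout rats; Crl:CF1-Abcb1a mutant mice) and wild-type animals, n=3-5 per group. After decapitation, EDTA plasma and whole brain (homogenized 1:4 in 70% acetonitrile) were precipitated with internal standard. Parent and metabolites quantified by UPLC-MS. Mean ± SEM.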

[3] = Percentage unbound in Crl:NMRI(Han) mouse plasma at 1 uM after 5 hrs by equilibrium dialysis method; format: ADME, cell-free
Summary of the method: (§3)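 Equilibrium dialysis (12-14 kDa membrane) of plasma or brain homogenate from naïve male Sprague-Dawley rats or Crl:NMRI(Han) mice. Donor side spiked to 1 µM final; receiver phosphate buffer pH 7.4; 37°C for 5 h. Buffer phase quantified by LC-MS. Brain fu corrected for homogenate dilution to intact tissue. Mean of two independent determinations.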

[4] = Total drug level in mdr1a-deficient mouse brain at 6 mg/kg/day administered through continuous minipump treatment for 3 days by UPLC-MS analysis; format: ADME, organism-based; details: other: continuous minipump, read-out: Drug uptake; summary of the method: as §2
[5] = Total drug level in mdr1a-deficient rat brain at 9 mg/kg/day administered through continuous minipump treatment for 3 days by UPLC-MS analysis; format: ADME, organism-based; details: other: continuous minipump, read-out: Drug uptake; summary of the method: as §1
[6] = Percentage unbound in Sprague-Dawley rat plasma at 1 uM after 5 hrs by equilibrium dialysis method; format: ADME, cell-free; summary of the method: as §3
[7] = Total plasma concentration in wild type Crl:CF1 mouse expressing Abcb1a mutant at 6 mg/kg/day administered through continuous minipump treatment for 3 days by UPLC-MS analysis; format: ADME, organism-based; details: other: continuous minipump; summary of the method: as §2
[8] = Total plasma concentration in mdr1a-deficient rat at 9 mg/kg/day administered through continuous minipump treatment for 3 days by UPLC-MS analysis; format: ADME, organism-based; details: other: continuous minipump; summary of the method: as §1
[9] = Percentage unbound in Sprague-Dawley rat brain at 1 uM after 5 hrs by equilibrium dialysis method; format: ADME, tissue-based; summary of the method: as §3
[10] = Total drug level in wild type Sprague-Dawley rat brain expressing Abcb1a at 9 mg/kg/day administered through continuous minipump treatment for 3 days by UPLC-MS analysis; format: ADME, organism-based; details: other: continuous minipump, read-out: Drug uptake; summary of the method: as §1
[11] = Percentage unbound in Crl:NMRI(Han) mouse brain at 1 uM after 5 hrs by equilibrium dialysis method; format: ADME, tissue-based; summary of the method: as §3
[12] = Total plasma concentration in mdr1a-deficient mouse at 6 mg/kg/day administered through continuous minipump treatment for 3 days by UPLC-MS analysis; format: ADME, organism-based; details: other: continuous minipump; summary of the method: as §2
[13] = Total drug level in mdr1a-deficient mouse brain treated with venlafaxine at 12 mg/kg/day administered through continuous minipump treatment for 3 days by UPLC-MS analysis; format: ADME, organism-based; details: other: continuous minipump, read-out: Drug uptake; summary of the method: as §2
[14] = Total drug level in wild type Sprague-Dawley rat brain expressing Abcb1a treated with venlafaxine at 9 mg/kg/day administered through continuous minipump treatment for 3 days by UPLC-MS analysis; format: ADME, organism-based; details: other: continuous minipump, read-out: Drug uptake; summary of the method: as §2
[15] = Unbound brain to plasma partition coefficient of the compound in wild type Crl:CF1 mouse expressing Abcb1a mutant treated with venlafaxine at 12 mg/kg/day administered through continuous minipump treatment for 3 days; format: ADME, organism-based; details: other: continuous minipump, read-out: K(p,uu,brain)
Summary of the method: (§4)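 Kp,uu is (Cbrain,total × fu,brain)/(Cplasma,total × fu,plasma). Total concentrations were measured at steady state after a 3-day subcutaneous minipump infusion in knockout or wild-type animals. Species-matched free fractions came from 5 h, 37°C equilibrium dialysis at 1 µM in naïve plasma and brain homogenate.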

[16] = Total brain to plasma partition coefficient of the compound in mdr1a-deficient rat treated with venlafaxine at 9 mg/kg/day administered through continuous minipump treatment for 3 days; format: ADME, organism-based; details: brain and plasma, other: continuous minipump
Summary of the method: (§5)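 Kp is total brain concentration divided by total plasma concentration at steady state. Measured after a 3-day subcutaneous osmotic minipump infusion in mdr1a-deficient or wild-type rats or mice, n=3-5. Concentrations determined by UPLC-MS in plasma and in whole-brain homogenate (70% acetonitrile). Mean ± SEM.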

[17] = Unbound brain to plasma partition coefficient of the compound in mdr1a-deficient mouse treated with venlafaxine at 12 mg/kg/day administered through continuous minipump treatment for 3 days; format: ADME, organism-based; details: other: continuous minipump, read-out: K(p,uu,brain); summary of the method: as §4
[18] = Total brain to plasma partition coefficient of the compound in wild type Crl:CF1 mouse expressing Abcb1a mutant treated with venlafaxine at 12 mg/kg/day administered through continuous minipump treatment for 3 days; format: ADME, organism-based; details: other: continuous minipump; summary of the method: as §5
[19] = Total plasma concentration in mdr1a-deficient mouse treated with venlafaxine at 12 mg/kg/day administered through continuous minipump treatment for 3 days by UPLC-MS analysis; format: ADME, organism-based; details: other: continuous minipump; summary of the method: as §2
[20] = Total brain to plasma partition coefficient of the compound in mdr1a-deficient mouse treated with venlafaxine at 12 mg/kg/day administered through continuous minipump treatment for 3 days; format: ADME, organism-based; details: other: continuous minipump; summary of the method: as §5
[21] = Unbound brain to plasma partition coefficient of the compound in wild type Sprague-Dawley rat expressing Abcb1a treated with venlafaxine at 9 mg/kg/day administered through continuous minipump treatment for 3 days; format: ADME, organism-based; details: other: continuous minipump, read-out: K(p,uu,brain); summary of the method: as §4
[22] = Total drug level in mdr1a-deficient rat brain treated with venlafaxine at 9 mg/kg/day administered through continuous minipump treatment for 3 days by UPLC-MS analysis; format: ADME, organism-based; details: other: continuous minipump, read-out: Drug uptake; summary of the method: as §2
[23] = Total plasma concentration in wild type Sprague-Dawley rat expressing Abcb1a treated with venlafaxine at 9 mg/kg/day administered through continuous minipump treatment for 3 days by UPLC-MS analysis; format: ADME, organism-based; details: other: continuous minipump; summary of the method: as §2
[24] = Unbound brain to plasma partition coefficient of the compound in mdr1a-deficient Sprague-Dawley rat treated with venlafaxine at 9 mg/kg/day administered through continuous minipump treatment for 3 days; format: ADME, organism-based; details: other: continuous minipump, read-out: K(p,uu,brain); summary of the method: as §4
[25] = Total plasma concentration in wild type Crl:CF1 mouse expressing Abcb1a mutant treated with venlafaxine at 12 mg/kg/day administered through continuous minipump treatment for 3 days by UPLC-MS analysis; format: ADME, organism-based; details: other: continuous minipump; summary of the method: as §2
[26] = Total brain to plasma partition coefficient of the compound in wild type Sprague-Dawley rat expressing Abcb1a treated with venlafaxine at 9 mg/kg/day administered through continuous minipump treatment for 3 days; format: ADME, organism-based; details: brain and plasma, other: continuous minipump; summary of the method: as §5
[27] = Total drug level in wild type Crl:CF1 mouse brain expressing Abcb1a mutant treated with venlafaxine at 12 mg/kg/day administered through continuous minipump treatment for 3 days by UPLC-MS analysis; format: ADME, organism-based; details: other: continuous minipump, read-out: Drug uptake; summary of the method: as §2
[28] = Total plasma concentration in mdr1a-deficient rat treated with venlafaxine at 9 mg/kg/day administered through continuous minipump treatment for 3 days by UPLC-MS analysis; format: ADME, organism-based; details: other: continuous minipump; summary of the method: as §2

SMILES | fraction unbound at 5 h, 1 µM [3] | fraction unbound at 5 h, 1 µM [6] | fraction unbound at 5 h, 1 µM [9] | fraction unbound at 5 h, 1 µM [11] | concentration at 72 h [13] [ng/g] | concentration at 72 h [14] [ng/g] | Kp uu at 72 h [15] | Kp at 72 h [16] | Kp uu at 72 h [17] | Kp at 72 h [18] | concentration at 72 h [19] [ng/mL] | Kp at 72 h [20] | Kp uu at 72 h [21] | concentration at 72 h [22] [ng/g] | concentration at 72 h [23] [ng/mL] | Kp uu at 72 h [24] | concentration at 72 h [25] [ng/mL] | Kp at 72 h [26] | concentration at 72 h [27] [ng/g] | concentration at 72 h [28] [ng/mL] | also measured
Br.CN(C)CCCC1(c2ccc(F)cc2)OCc2cc(C#N)ccc21 (configuration not stated) [CITALOPRAM HYDROBROMIDE] | 0.32 | 0.5 | 0.031 | 0.035 |  |  |  |  |  |  |  |  |  |  |  |  |  |  |  |  | concentration at 72 h [1]: 27 ng/mL; concentration at 72 h [2]: 191 ng/g; concentration at 72 h [4]: 361 ng/g; concentration at 72 h [5]: 1200 ng/g; concentration at 72 h [7]: 8.8 ng/mL; concentration at 72 h [8]: 35 ng/mL; concentration at 72 h [10]: 265 ng/g; concentration at 72 h [12]: 8.2 ng/mL
CN(C)CC(c1ccc(O)cc1)C1(O)CCCCC1 (configuration not stated) [DESVENLAFAXINE] | > 0.99 | 0.89 | 0.35 | 0.45 | 40 | 4.4 | 0.8 | 3.3 | 2.4 | 1.8 | 7.5 | 5.7 | 0.38 | 33 | 4.5 | 1.2 | 5.7 | 1 | 10 | 11 | 
CNCC(c1ccc(OC)cc1)C1(O)CCCCC1 (configuration not stated) [N-DESMETHYLVENLAFAXINE] | 0.8 | 0.32 | 0.08 | 0.16 | 77 | 9.3 | 0.29 | 8.9 | 1.4 | 1.5 | 11 | 7 | 0.34 | 79 | 6.8 | 2 | 17 | 1.4 | 25 | 10 | 
